From ChEMBL document CHEMBL4152256, “Structure-activity relationship of new antimalarial 1-aryl-3-susbtituted propanol derivatives: Synthesis, preliminary toxicity profiling, parasite life cycle stage studies, target exploration, and targeted delivery” (Eur J Med Chem, 2018)

Assays:
[1] = tested on: Plasmodium falciparum; assay: Antiplasmodial activity against multidrug-resistant Plasmodium falciparum FCR-3 by [3H]-hypoxanthine incorporation assay; assay type: functional, organism-based, FCR-3/Gambia; settings: Plasmodium falciparum, FCR-3/Gambia
How it was run: (§1)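 Blood-stage P. falciparum 3D7 and FCR-3 were tested by a modified [3H]-hypoxanthine incorporation assay. Chloroquine was the reference in all runs.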

[2] = tested on: Plasmodium falciparum; assay: Antiplasmodial activity against chloroquine-sensitive Plasmodium falciparum 3D7 by [3H]-hypoxanthine incorporation assay; assay type: functional, organism-based; settings: Plasmodium falciparum, 3D7; how it was run: as §1
[3] = Cytotoxicity against human HepG2A16 cells by MTT assay; assay type: cell-based; settings: HepG2A16 cells
How it was run: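 MTT viability assay on HepG2-A16 cells, giving CC50 values.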

[4] = Selectivity index, ratio of CC50 for human HepG2A16 cells by MTT assay to IC50 for multidrug-resistant Plasmodium falciparum FCR-3; assay type: toxicity; settings: HepG2A16 cells, read-out: Ratio CC50/IC50
How it was run: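 HepG2-A16 human hepatoma cells were tested by MTT viability assay to give CC50. Blood-stage activity was measured against the multidrug-resistant P. falciparum FCR-3 strain by [3H]-hypoxanthine incorporation to give IC50. SI = CC50 HepG2 / FCR-3 IC50.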

[5] = Genotoxicity in Salmonella typhimurium TA1535 harboring pSK1002 assessed as survival at 0.004 mg/ml in absence of Sprague-Dawley rat liver S9 fraction after by SOS/umu assay relative to control; assay type: toxicity, organism-based; settings: salmonella enterica subsp. enterica serovar typhimurium, read-out: Survival
[6] = Genotoxicity in Salmonella typhimurium TA1535 harboring pSK1002 assessed as umu gene induction at 0.004 mg/ml in absence of Sprague-Dawley rat liver S9 fraction after by SOS/umu assay relative to control; assay type: toxicity, organism-based; settings: salmonella enterica subsp. enterica serovar typhimurium, read-out: FC
[7] = Genotoxicity in Salmonella typhimurium TA1535 harboring pSK1002 assessed as survival at 0.004 mg/ml in presence of Sprague-Dawley rat liver S9 fraction after by SOS/umu assay relative to control; assay type: toxicity, organism-based; settings: salmonella enterica subsp. enterica serovar typhimurium, read-out: Survival
[8] = Genotoxicity in Salmonella typhimurium TA1535 harboring pSK1002 assessed as umu gene induction at 0.004 mg/ml in presence of Sprague-Dawley rat liver S9 fraction after by SOS/umu assay relative to control; assay type: toxicity, organism-based; settings: salmonella enterica subsp. enterica serovar typhimurium, read-out: FC
[9] = Genotoxicity in Salmonella typhimurium TA1535 harboring pSK1002 assessed as survival at 0.002 mg/ml in absence of Sprague-Dawley rat liver S9 fraction after by SOS/umu assay relative to control; assay type: toxicity, organism-based; settings: salmonella enterica subsp. enterica serovar typhimurium, read-out: Survival
[10] = Genotoxicity in Salmonella typhimurium TA1535 harboring pSK1002 assessed as umu gene induction at 0.002 mg/ml in absence of Sprague-Dawley rat liver S9 fraction after by SOS/umu assay relative to control; assay type: toxicity, organism-based; settings: salmonella enterica subsp. enterica serovar typhimurium, read-out: FC
[11] = Genotoxicity in Salmonella typhimurium TA1535 harboring pSK1002 assessed as survival at 0.002 mg/ml in presence of Sprague-Dawley rat liver S9 fraction after by SOS/umu assay relative to control; assay type: toxicity, organism-based; settings: salmonella enterica subsp. enterica serovar typhimurium, read-out: Survival
[12] = Genotoxicity in Salmonella typhimurium TA1535 harboring pSK1002 assessed as umu gene induction at 0.002 mg/ml in presence of Sprague-Dawley rat liver S9 fraction after by SOS/umu assay relative to control; assay type: toxicity, organism-based; settings: salmonella enterica subsp. enterica serovar typhimurium, read-out: FC
[13] = Genotoxicity in Salmonella typhimurium TA1535 harboring pSK1002 assessed as survival at 0.001 mg/ml in absence of Sprague-Dawley rat liver S9 fraction after by SOS/umu assay relative to control; assay type: toxicity, organism-based; settings: salmonella enterica subsp. enterica serovar typhimurium, read-out: Survival
[14] = Genotoxicity in Salmonella typhimurium TA1535 harboring pSK1002 assessed as umu gene induction at 0.001 mg/ml in absence of Sprague-Dawley rat liver S9 fraction after by SOS/umu assay relative to control; assay type: toxicity, organism-based; settings: salmonella enterica subsp. enterica serovar typhimurium, read-out: FC
[15] = Genotoxicity in Salmonella typhimurium TA1535 harboring pSK1002 assessed as survival at 0.001 mg/ml in presence of Sprague-Dawley rat liver S9 fraction after by SOS/umu assay relative to control; assay type: toxicity, organism-based; settings: salmonella enterica subsp. enterica serovar typhimurium, read-out: Survival
[16] = Genotoxicity in Salmonella typhimurium TA1535 harboring pSK1002 assessed as umu gene induction at 0.001 mg/ml in presence of Sprague-Dawley rat liver S9 fraction after by SOS/umu assay relative to control; assay type: toxicity, organism-based; settings: salmonella enterica subsp. enterica serovar typhimurium, read-out: FC
[17] = Genotoxicity in Salmonella typhimurium TA1535 harboring pSK1002 assessed as survival at 0.0005 mg/ml in absence of Sprague-Dawley rat liver S9 fraction after by SOS/umu assay relative to control; assay type: toxicity, organism-based; settings: salmonella enterica subsp. enterica serovar typhimurium, read-out: Survival
[18] = Genotoxicity in Salmonella typhimurium TA1535 harboring pSK1002 assessed as umu gene induction at 0.0005 mg/ml in absence of Sprague-Dawley rat liver S9 fraction after by SOS/umu assay relative to control; assay type: toxicity, organism-based; settings: salmonella enterica subsp. enterica serovar typhimurium, read-out: FC
[19] = Genotoxicity in Salmonella typhimurium TA1535 harboring pSK1002 assessed as survival at 0.0005 mg/ml in presence of Sprague-Dawley rat liver S9 fraction after by SOS/umu assay relative to control; assay type: toxicity, organism-based; settings: salmonella enterica subsp. enterica serovar typhimurium, read-out: Survival
[20] = Genotoxicity in Salmonella typhimurium TA1535 harboring pSK1002 assessed as umu gene induction at 0.0005 mg/ml in presence of Sprague-Dawley rat liver S9 fraction after by SOS/umu assay relative to control; assay type: toxicity, organism-based; settings: salmonella enterica subsp. enterica serovar typhimurium, read-out: FC
[21] = Genotoxicity in Salmonella typhimurium TA1535 harboring pSK1002 assessed as survival at 0.0002 mg/ml in absence of Sprague-Dawley rat liver S9 fraction after by SOS/umu assay relative to control; assay type: toxicity, organism-based; settings: salmonella enterica subsp. enterica serovar typhimurium, read-out: Survival
[22] = Genotoxicity in Salmonella typhimurium TA1535 harboring pSK1002 assessed as umu gene induction at 0.0002 mg/ml in absence of Sprague-Dawley rat liver S9 fraction after by SOS/umu assay relative to control; assay type: toxicity, organism-based; settings: salmonella enterica subsp. enterica serovar typhimurium, read-out: FC
[23] = Genotoxicity in Salmonella typhimurium TA1535 harboring pSK1002 assessed as survival at 0.0002 mg/ml in presence of Sprague-Dawley rat liver S9 fraction after by SOS/umu assay relative to control; assay type: toxicity, organism-based; settings: salmonella enterica subsp. enterica serovar typhimurium, read-out: Survival
[24] = Genotoxicity in Salmonella typhimurium TA1535 harboring pSK1002 assessed as umu gene induction at 0.0002 mg/ml in presence of Sprague-Dawley rat liver S9 fraction after by SOS/umu assay relative to control; assay type: toxicity, organism-based; settings: salmonella enterica subsp. enterica serovar typhimurium, read-out: FC
[25] = Solubility of the compound in DSPC:cholesterol:DSPE-PEG2000-Mal:DOPE-Rho lipid mixture at 250 uM; assay type: physicochemical
How it was run: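 Compound added at 250 µM drug to the initial liposome lipid mixture (10 mM total lipid); precipitation and UV-visible absorbance above 300 nm assessed after encapsulation, removal of unencapsulated material and extraction with 1% w/v SDS in RPMI-A.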

[26] = Genotoxicity in Salmonella typhimurium TA1535 harboring pSK1002 assessed as survival at 0.016 mg/ml in absence of Sprague-Dawley rat liver S9 fraction after by SOS/umu assay relative to control; assay type: toxicity, organism-based; settings: salmonella enterica subsp. enterica serovar typhimurium, read-out: Survival
[27] = Genotoxicity in Salmonella typhimurium TA1535 harboring pSK1002 assessed as umu gene induction at 0.016 mg/ml in absence of Sprague-Dawley rat liver S9 fraction after by SOS/umu assay relative to control; assay type: toxicity, organism-based; settings: salmonella enterica subsp. enterica serovar typhimurium, read-out: FC
[28] = Genotoxicity in Salmonella typhimurium TA1535 harboring pSK1002 assessed as survival at 0.016 mg/ml in presence of Sprague-Dawley rat liver S9 fraction after by SOS/umu assay relative to control; assay type: toxicity, organism-based; settings: salmonella enterica subsp. enterica serovar typhimurium, read-out: Survival
[29] = Genotoxicity in Salmonella typhimurium TA1535 harboring pSK1002 assessed as umu gene induction at 0.016 mg/ml in presence of Sprague-Dawley rat liver S9 fraction after by SOS/umu assay relative to control; assay type: toxicity, organism-based; settings: salmonella enterica subsp. enterica serovar typhimurium, read-out: FC
[30] = Genotoxicity in Salmonella typhimurium TA1535 harboring pSK1002 assessed as survival at 0.008 mg/ml in absence of Sprague-Dawley rat liver S9 fraction after by SOS/umu assay relative to control; assay type: toxicity, organism-based; settings: salmonella enterica subsp. enterica serovar typhimurium, read-out: Survival
[31] = Genotoxicity in Salmonella typhimurium TA1535 harboring pSK1002 assessed as umu gene induction at 0.008 mg/ml in absence of Sprague-Dawley rat liver S9 fraction after by SOS/umu assay relative to control; assay type: toxicity, organism-based; settings: salmonella enterica subsp. enterica serovar typhimurium, read-out: FC
[32] = Genotoxicity in Salmonella typhimurium TA1535 harboring pSK1002 assessed as survival at 0.008 mg/ml in presence of Sprague-Dawley rat liver S9 fraction after by SOS/umu assay relative to control; assay type: toxicity, organism-based; settings: salmonella enterica subsp. enterica serovar typhimurium, read-out: Survival
[33] = Genotoxicity in Salmonella typhimurium TA1535 harboring pSK1002 assessed as umu gene induction at 0.008 mg/ml in presence of Sprague-Dawley rat liver S9 fraction after by SOS/umu assay relative to control; assay type: toxicity, organism-based; settings: salmonella enterica subsp. enterica serovar typhimurium, read-out: FC

SMILES | IC50 [1] [µM] | IC50 [2] [µM] | CC50 [3] [µM] | selectivity ratio [4] | viability at 0.004 mg/ml [5] [%] | fold induction at 0.004 mg/ml [6] | viability at 0.004 mg/ml [7] [%] | fold induction at 0.004 mg/ml [8] | viability at 0.002 mg/ml [9] [%] | fold induction at 0.002 mg/ml [10] | viability at 0.002 mg/ml [11] [%] | fold induction at 0.002 mg/ml [12] | viability at 0.001 mg/ml [13] [%] | fold induction at 0.001 mg/ml [14] | viability at 0.001 mg/ml [15] [%] | fold induction at 0.001 mg/ml [16] | viability at 0.0005 mg/ml [17] [%] | fold induction at 0.0005 mg/ml [18] | viability at 0.0005 mg/ml [19] [%] | fold induction at 0.0005 mg/ml [20] | other results
OC(CCN1CCN(C(c2ccccc2)c2ccccc2)CC1)c1ccc(F)c(Cl)c1 (stereo not drawn) | 1.39 | 5.11 | 269 | 194 | 119 | 0.8 | 87.7 | 1.2 | 103 | 1 | 73.1 | 1.1 | 105 | 1 | 91.4 | 0.5 | 117 | 0.9 | 97.7 | 0.9 | viability at 0.0002 mg/ml [21]: 110%; fold induction at 0.0002 mg/ml [22]: 0.8; viability at 0.0002 mg/ml [23]: 92.3%; fold induction at 0.0002 mg/ml [24]: 1; solubility [25]: Insoluble
OC(CCN1CCN(C(c2ccccc2)c2ccccc2)CC1)c1ccc(Br)cc1 (stereo not drawn) | 3.09 | 52.2 | 351 | 114 | 114 | 1 | 87.2 | 1 | 105 | 1.1 | 85.9 | 0.8 | 98.3 | 1 | 84.1 | 0.7 | 108 | 0.8 | 104 | 0.5 | viability at 0.016 mg/ml [26]: 121%; fold induction at 0.016 mg/ml [27]: 0.8; viability at 0.016 mg/ml [28]: 87.8%; fold induction at 0.016 mg/ml [29]: 1; viability at 0.008 mg/ml [30]: 116%; fold induction at 0.008 mg/ml [31]: 1.1; viability at 0.008 mg/ml [32]: 98.1%; fold induction at 0.008 mg/ml [33]: 0.9; viability at 0.0002 mg/ml [21]: 107%; fold induction at 0.0002 mg/ml [22]: 0.8; viability at 0.0002 mg/ml [23]: 96.7%; fold induction at 0.0002 mg/ml [24]: 1; solubility [25]: Insoluble
